Experimental findings from ChEMBL document CHEMBL3232983, “Discovery of 2-iminobenzimidazoles as potent hepatitis C virus inhibitors with a novel mechanism of action” (Eur J Med Chem, 2014) are described below.

SMILES strings stand for the structures. pEC50: −log10 of the molar value. The source made the active and inactive calls. The rule behind the calls is not given here.

A short description of series [1]: Selectivity index, ratio of CC50 for human HuH7 cells to EC50 for cell culture derived Hepatitis C virus. The series is classed as toxicity, cell-based, Huh-7. As to conditions: read-out: Ratio CC50/EC50. Put shortly:
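SI is CC50/EC50. Both values come from the same HCVcc assay in naïve Huh-7 cells: compound added 2 h before HCVcc inoculation, infection and cytotoxicity read at 72 h. Each was derived from 10-point dose-response curves in duplicate with quadruplicate measurements.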

Series [2] deals with Hepatitis C virus. The series can be described thus: Antiviral activity against Hepatitis C virus infected in human HuH7.5 cells assessed as reduction of secreted infectious viral particles incubated for 48 hrs followed by compound washout measured after 24 hrs. The class given is functional, organism-based. To be noted: Hepacivirus hominis; Huh-7. Put shortly:
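Supernatant-transfer (late-stage) assay. Transfected Huh-7.5 producer cells were treated with serially diluted compound at 37 °C for 48 h, then washed. Supernatant was collected 24 h after the wash, clarified by centrifugation and put onto naïve Huh-7 target cells. HCV RNA replication in the target cells was read at 72 h post inoculation and normalized to the 1% DMSO control (0% inhibition).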

Series [3] is described as follows: Half life in human liver microsomes at 2 uM. The series is classed as ADME. The essentials: (§1)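 Compound at 2 µM final (0.02% DMSO) was incubated with 0.5 mg/mL liver microsomes in potassium phosphate buffer. Human microsomes were a mixed-gender pool of 200 donors; rat microsomes were from males. Half-life is reported in minutes.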
Series [4] relates to Hepatitis C virus. As to the kind of experiment: Antiviral activity against cell culture derived Hepatitis C virus expressing NS5A-GFP fusion protein infected in human HuH7 cells assessed as infection rate preincubated for 2 hrs followed by viral inoculation measured after 72 hrs by HTS assay. The series is classed as functional, organism-based, Hepacivirus hominis. To be noted: Huh-7. The essentials: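 Naïve Huh-7 cells were exposed to serially diluted compound and inoculated with cell-culture-adapted HCVcc 2 h later. Infection rate was read at 72 h post-infection. EC50 came from 10-point dose-response curves run in duplicate with quadruplicate measurements, fitted by non-linear regression.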

The test system of series [5] is Vesicular stomatitis virus. The series can be described thus: Antiviral activity against Vesicular stomatitis virus pseudotyped particle expressing glycoproteins assessed as inhibition of viral attachment and internalization in human HuH7 cells at 3.3 uM preincubated for 1 hr followed by viral inoculation measured after 72 hrs GFP reporter gene assay. The series is classed as functional, organism-based. As to conditions: Huh-7. The essentials:
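Supernatant replaced at 12 h. At 72 h post inoculation, GFP expression was read by confocal microscopy at 20x. Data normalized to 1% DMSO control (0% inhibition). Triplicates with quadruple measurements (n = 12).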
A general note: In a reporter assay the amount or activity of a reporter protein is the signal.

Series [6] is described as follows: Cytotoxicity against human HuH7 cells after 72 hrs by Hoechst 33342 staining-based confocal microscopic analysis. The series is classed as cell-based, Huh-7. Put shortly: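 Naïve Huh-7 cells in the HCVcc format were compound-treated for 2 h, then infected. Cytotoxicity was determined at 72 h post-infection. CC50 came from 10-point dose-response curves in duplicate with quadruplicate measurements, fitted by non-linear regression.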

For series [7], the system named is Hepatitis C virus. The series can be described thus: Antiviral activity against Hepatitis C virus pseudotyped lentiviral particle expressing E1/E2 glycoproteins assessed as inhibition of viral attachment and internalization in human HuH7 cells at 3.3 uM preincubated for 1 hr followed by viral inoculation measured after 72 hrs GFP reporter gene assay. To be noted: Hepacivirus hominis, Huh-7. The series is classed as functional, organism-based. Put shortly:
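Huh-7 target cells were pretreated with 3.3 µM compound for 1 h. Supernatants were replaced at 12 h. GFP expression was scored by confocal microscopy at 72 h post inoculation and normalized to 1% DMSO. Triplicates with quadruple measurements (n = 12).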

Series [8] relates to Hepatitis C virus. The series can be described thus: Antiviral activity against Hepatitis C virus infected in human HuH7.5 cells assessed as inhibition of viral RNA replication after 72 hrs. The series is classed as functional, organism-based. To be noted: Hepacivirus hominis; Huh-7. Put shortly:
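Transiently transfected Huh-7.5 producer cells carrying full-length HCV RNA genomes were plated and left overnight at 37 °C. They were then treated with increasing compound concentrations at 37 °C for 48 h and washed. Viral RNA replication and cytotoxicity in the producer cells were read at 72 h post compound treatment. Data were normalized to the 1% DMSO control, set as 0% inhibition.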

Series [9] in a line: Half life in rat liver microsomes at 2 uM. The series is classed as ADME. The essentials: as §1
(In general: Microsomes from liver hold many membrane-bound enzymes, among them those of drug oxidation.)

As usually defined, the half-life is how long it takes for the measured level to halve. As a reminder, the pEC50 is the EC50 on a negative log10 scale, so that one unit is a factor of ten. The term CC50 denotes the concentration at which the toxic effect on the cells reaches its halfway point. Lower therefore signals harm at low concentration. `Br.Cn1c(=N)n(CCOc2ccc(Cl)cc2)c2ccccc21`: the selectivity ratio in [1] worked out at 475. For the same compound, in series [2], the Activity entry is “Dose-dependent effect”. In addition, the results for the half-life at 2 µM in series [3] and in series [9] were more than 1 h and 0.225 h, respectively. In [4], the negative logarithm of the EC50 (pEC50) was 7.80. The inhibition result in series [5] was “inactive”. In addition, it took 7600 nM to reach half-maximal cytotoxicity in series [6] (CC50 at 72 h). Moreover, the inhibition result in series [7] and in series [8] was “Active” in each case.

Turning to `CCC(=O)Cn1c(=N)n(CCOc2ccc(Cl)cc2)c2ccccc21`, the pEC50 in series [4] was 5.64. For the same compound, in [6], half-maximal cytotoxicity (CC50 at 72 h) was put at 8500 nM.

Turning to `CCc1ccc(Cn2c(=N)n(C)c3ccccc32)cc1`, the selectivity ratio in series [1] stood at 12.6. Moreover, the pEC50 in series [4] was 6.34. This compound yielded a CC50 at 72 h in series [6] of 5800 nM.

Turning to `Clc1ccc(OCCN2C3=NCCN3c3ccccc32)cc1`, in [4], the pEC50 is 7.30. Moreover, in series [6], the CC50 at 72 h was found to be 20000 nM.

Consider `Br.Cn1c(=N)n(CCOc2ccc(Cl)cc2)c2c(Cl)cccc21`, for which, in series [1], the selectivity ratio came out at 443. The values for the half-life at 2 µM in series [3] and in series [9] were more than 1 h and 0.623 h, respectively. Besides, the negative logarithm of the EC50 (pEC50) in series [4] was 8.01. Also, in series [6], the CC50 at 72 h was found to be 4300 nM.

With `CCc1ccc(C(=O)Cn2c(=N)n(C)c3ccccc32)cc1`, the selectivity ratio in series [1] was found to be 25. For the same compound, the negative-log EC50 (pEC50) in series [4] is 6.42. It took 9500 nM to reach half-maximal cytotoxicity in series [6] (CC50 at 72 h).

`Br.Cn1c(=N)n(CCOc2ccc(Cl)cc2)c2cc(Cl)ccc21`: the selectivity ratio in series [1] is 246. In addition, the half-life at 2 µM in [3] and in series [9] was more than 1 h each time. Moreover, the pEC50 in [4] was 7.40. The compound further showed a CC50 at 72 h in series [6] of 9840 nM.

In the case of `Br.Cc1ccc2c(c1)n(CCOc1ccc(Cl)cc1)c(=N)n2C`, the selectivity ratio in series [1] came to 118. The half-life at 2 µM in series [3] is more than 1 h; in [9] it was 0.3 h. In series [4], the negative-log EC50 (pEC50) was 7.05. The same compound came in with a CC50 at 72 h in [6] of 10600 nM.

With `CCc1ccc(OCCn2c(=N)n(C)c3ccccc32)cc1`, the selectivity ratio in series [1] is 178. The pEC50 in series [4] was 7.30. Further, half-maximal cytotoxicity in series [6] (CC50 at 72 h) was put at 8900 nM.

As for `Cn1c(=N)n(Cc2ccc(C(C)(C)C)cc2)c2ccccc21`, the selectivity ratio in series [1] came out at 34.7. Moreover, the pEC50 in [4] was 6.77. In series [6], this compound gave a CC50 at 72 h of 5900 nM.

Turning to `Nc1nc2ccccc2n1CCOc1ccc(Cl)cc1`, in series [4], the pEC50 is 5.40. Besides, in series [6], the CC50 at 72 h was determined as 8900 nM.

With `Cn1c(=N)n(CC(=O)c2ccc(Cl)cc2)c2ccccc21`, the selectivity ratio in series [1] amounted to 274. Besides, the pEC50 in [4] was 7.14. The compound also had a CC50 at 72 h in series [6] of 20000 nM.

For the compound `Cn1c(=N)n(CC(=O)c2ccc3ccccc3c2)c2ccccc21`, the selectivity ratio in [1] stood at 13. Further, in series [4], the pEC50 was 6.47. Moreover, the CC50 at 72 h in series [6] was 4500 nM.

In the case of `Cn1c(=N)n(CCOc2ccc(-c3ccccc3)cc2)c2ccccc21`, the selectivity ratio in [1] is 17. Also, the pEC50 in series [4] was 6.70. This compound also came in with a CC50 at 72 h in [6] of 3400 nM.

`Cn1c(=N)n(CC(=O)c2ccc(C(C)(C)C)cc2)c2ccccc21`: the selectivity ratio in series [1] was 113. Moreover, the pEC50 in [4] is 7.10. Moreover, it took 8900 nM to reach half-maximal cytotoxicity in series [6] (CC50 at 72 h).

`Br.Cn1c(=N)n(CCOc2ccc(Cl)cc2)c2cccc(Cl)c21`: in series [1], the selectivity ratio stood at 455. Moreover, the half-life at 2 µM in series [3] and in series [9] was more than 1 h throughout. The pEC50 in series [4] was 8.48. This compound had a CC50 at 72 h in series [6] of 1500 nM.

`Br.Cc1cccc2c1n(C)c(=N)n2CCOc1ccc(Cl)cc1`: the selectivity ratio in series [1] was determined as 115. The half-life at 2 µM was more than 1 h in series [3] and 0.41 h in series [9]. Besides, in series [4], the pEC50 is 6.89. Moreover, in series [6], the midpoint of cytotoxicity, the CC50 at 72 h, lay at 15000 nM.

For `Cn1c(=N)n(CCOc2ccc(C(C)(C)C)cc2)c2ccccc21`, the selectivity ratio in [1] came out at 62. The pEC50 in series [4] is 7.35. Further, in [6], the CC50 at 72 h was determined as 2800 nM.

With `Cn1c(=NC#N)n(CCOc2ccc(Cl)cc2)c2ccc(Cl)c(Cl)c21`, the pEC50 in [4] was less than 4.70. This compound also returned a half-maximal cytotoxic concentration (CC50) at 72 h in series [6] of more than 20000 nM.

For `CCc1cn2c3ccccc3n(CCOc3ccc(Cl)cc3)c2n1`, the pEC50 in series [4] was 5.22. The same compound gave a CC50 at 72 h in series [6] of 20000 nM.

On to `Br.Cc1ccc2c(c1)n(C)c(=N)n2CCOc1ccc(Cl)cc1`, for which, in series [1], the selectivity ratio was found to be 2900. In addition, the results for the half-life at 2 µM in [3] and in series [9] were more than 1 h and 0.145 h, respectively. The pEC50 in series [4] is 9.00. The compound also came in with a CC50 at 72 h in series [6] of 2900 nM.

As to `Cn1c(=N)n(Cc2ccc(-c3ccccc3)cc2)c2ccccc21`, the selectivity ratio in series [1] was 11.8. Further, the negative-log EC50 (pEC50) in series [4] is 6.66. Further, the CC50 at 72 h in [6] was found to be 2600 nM.

Take `Br.Cn1c(=N)n(CCOc2ccc(Cl)cc2)c2ccc(Cl)cc21`: the selectivity ratio in [1] came out at 373. The half-life at 2 µM in series [3] and in [9] was more than 1 h each time. Moreover, the pEC50 in series [4] was 7.96. The compound also displayed a CC50 at 72 h in [6] of 4100 nM.
